Test results as given in ChEMBL document CHEMBL1155259, “Synthesis and multidrug resistance reversal activity of dihydroptychantol A and its novel derivatives” (2009).

Legend:
[1] = Cytotoxicity against vincristine-resistant human KB/VCR cells at 10 uM after 48 hrs by MTT assay; type: functional
How it was run: (§1)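 Cells grown in RPMI 1640 with 10% FBS at 37 °C, 5% CO₂ until roughly 50–70% confluent, then cultured in 24-well plates and exposed to vehicle (DMSO) or test compound alone at 10 μM for 48 h. Percent growth inhibition measured by MTT assay; three replicates per treatment, assay repeated at least thrice.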

[2] = Cytotoxicity against adriamycin-resistant human K562/A02 cells at 10 uM after 48 hrs by MTT assay; type: functional; conditions: K562/A02, 48 h; how it was run: as §1
KB/VCR = assay: Reversal of P-gp-mediated multidrug resistance in human KB/VCR cells assessed as reversal factor, ratio of vincristine ID50 without drug to vincristine ID50 with drug at 10 uM after 48 hrs by MTT assay; type: cell-based
How it was run: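 KB/VCR cells in RPMI 1640 with 10% FBS (37 °C, 5% CO₂) seeded at 6 × 10⁴/ml in 24-well plates. They were co-treated with a range of vincristine concentrations, with or without test compound at 10 μM, and viability read by MTT. Vincristine ID₅₀ was derived relative to untreated cells (100%). RF = ID₅₀ of vincristine alone / ID₅₀ with compound. Triplicates, repeated at least thrice.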

KB = assay: Cytotoxicity against human KB cells at 10 uM after 48 hrs by MTT assay; type: functional; how it was run: as §1
K562 = assay: Cytotoxicity against human K562 cells at 10 uM after 48 hrs by MTT assay; type: functional; conditions: K562, 48 h; how it was run: as §1

COc1ccc2c(c1)CCc1ccc(OC)c(c1)Oc1ccc(cc1)-c1nc(NN)sc1-c1cccc(c1)O2
inhibition at 10 µM [1]: 0%
inhibition at 10 µM [2]: 18.8%
Ratio (KB/VCR): 10.6
inhibition at 10 µM (KB): 0%
inhibition at 10 µM (K562): 32.1%

Nc1nc2c(s1)-c1cccc(c1)Oc1ccc(O)cc1CCc1ccc(O)c(c1)Oc1ccc-2cc1
inhibition at 10 µM [1]: 0%
inhibition at 10 µM [2]: 10.1%
Ratio (KB/VCR): 13.8
inhibition at 10 µM (KB): 0%
inhibition at 10 µM (K562): 11.6%

COc1ccc2c(c1)CCc1ccc(OC)c(c1)Oc1ccc(cc1)-c1nc(N)sc1-c1cccc(c1)O2
inhibition at 10 µM [1]: 0%
inhibition at 10 µM [2]: 26.8%
Ratio (KB/VCR): 12.3
inhibition at 10 µM (KB): 0%
inhibition at 10 µM (K562): 58.7%

COc1ccc2c(c1)CCc1ccc(OC)c(c1)Oc1ccc(cc1)C(O)C(Br)c1cccc(c1)O2 (centres undefined)
inhibition at 10 µM [1]: 0%
inhibition at 10 µM [2]: 11.9%
Ratio (KB/VCR): 10.5
inhibition at 10 µM (KB): 2.82%
inhibition at 10 µM (K562): 38.5%

NNc1nc2c(s1)-c1cccc(c1)Oc1ccc(O)cc1CCc1ccc(O)c(c1)Oc1ccc-2cc1
inhibition at 10 µM [1]: 19.4%
inhibition at 10 µM [2]: 13.7%
inhibition at 10 µM (KB): 51.1%
inhibition at 10 µM (K562): 37.1%
